{"source": "ChEMBL document CHEMBL3351385", "about": "“Synthesis and preliminary mechanistic evaluation of 5-(p-tolyl)-1-(quinolin-2-yl)pyrazole-3-carboxylic acid amides with potent antiproliferative activity on human cancer cell lines” (Eur J Med Chem, 2014)", "key": {"[1]": {"target": "SRSF protein kinase 1 (Homo sapiens) (UniProt Q96SB4)", "test": "Inhibition of SRPK1 (unknown origin) assessed as remaining enzyme activity at 10 uM by radioactive [33P]-ATP filter binding assay"}, "[2]": {"target": "Serine/threonine-protein kinase pim-2 (Homo sapiens) (UniProt Q9P1W9)", "sequence (Q9P1W9 whole entry, looked up)": "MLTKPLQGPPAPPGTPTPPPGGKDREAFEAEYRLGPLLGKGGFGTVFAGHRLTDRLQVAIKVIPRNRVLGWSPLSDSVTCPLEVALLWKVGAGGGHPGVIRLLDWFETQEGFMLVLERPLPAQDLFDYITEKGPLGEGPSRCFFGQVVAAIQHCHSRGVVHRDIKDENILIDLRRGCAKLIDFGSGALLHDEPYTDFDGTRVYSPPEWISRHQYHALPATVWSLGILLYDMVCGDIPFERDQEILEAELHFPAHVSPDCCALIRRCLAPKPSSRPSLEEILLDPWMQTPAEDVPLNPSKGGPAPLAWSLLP", "test": "Inhibition of PIM2 (unknown origin) assessed as remaining enzyme activity at 10 uM by radioactive [33P]-ATP filter binding assay"}, "[3]": {"target": "Tubulin (Homo sapiens) (UniProt P68371+Q9H4B7+P0DPH7+P68366+Q13509+Q71U36+P04350+Q3ZCM7+P07437+P68363+Q9BQE3+Q6PEY2+Q13885+Q9BVA1+Q9BUF5)", "test": "Inhibition of tubulin polymerization (unknown origin)", "format": "protein-complex assay"}, "[4]": {"target": "Serine/threonine-protein kinase N2 (Homo sapiens) (UniProt Q16513)", "test": "Inhibition of PRK2 (unknown origin) assessed as remaining enzyme activity at 10 uM by radioactive [33P]-ATP filter binding assay"}, "[5]": {"test_system": "Huh-7", "test": "Induction of cell death in human HuH7 cells assessed as nuclear condensation at cytotoxic IC50 level after 72 hrs by Hoechst 33258 staining based […]", "format": "functional", "how_it_was_run": "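Cells were washed in cold PBS, fixed 10 min in cold methanol and stained with Hoechst 33258 at 3 µg/mL for 5 min in the dark. Nuclear condensation and fragmentation were examined by fluorescence microscopy at 40×.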"}, "[6]": {"target": "Serine/threonine-protein kinase Nek2 (Homo sapiens) (UniProt P51955)", "test": "Inhibition of NEK2A (unknown origin) assessed as remaining enzyme activity at 10 uM by radioactive [33P]-ATP filter binding assay"}, "[7]": {"target": "Serine/threonine-protein kinase BRSK1 (Homo sapiens) (UniProt Q8TDC3)", "test": "Inhibition of BRSK1 (unknown origin) assessed as remaining enzyme activity at 10 uM by radioactive [33P]-ATP filter binding assay", "how_it_was_run": "(§1)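 A single 10 µM concentration was tested across a 140-kinase panel. Activity was measured by a radioactive 33P-ATP filter-binding assay run at the International Center for Kinase Profiling, University of Dundee.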"}, "[8]": {"target": "MAP/microtubule affinity-regulating kinase 3 (Homo sapiens) (UniProt P27448)", "sequence (P27448 whole entry, looked up)": "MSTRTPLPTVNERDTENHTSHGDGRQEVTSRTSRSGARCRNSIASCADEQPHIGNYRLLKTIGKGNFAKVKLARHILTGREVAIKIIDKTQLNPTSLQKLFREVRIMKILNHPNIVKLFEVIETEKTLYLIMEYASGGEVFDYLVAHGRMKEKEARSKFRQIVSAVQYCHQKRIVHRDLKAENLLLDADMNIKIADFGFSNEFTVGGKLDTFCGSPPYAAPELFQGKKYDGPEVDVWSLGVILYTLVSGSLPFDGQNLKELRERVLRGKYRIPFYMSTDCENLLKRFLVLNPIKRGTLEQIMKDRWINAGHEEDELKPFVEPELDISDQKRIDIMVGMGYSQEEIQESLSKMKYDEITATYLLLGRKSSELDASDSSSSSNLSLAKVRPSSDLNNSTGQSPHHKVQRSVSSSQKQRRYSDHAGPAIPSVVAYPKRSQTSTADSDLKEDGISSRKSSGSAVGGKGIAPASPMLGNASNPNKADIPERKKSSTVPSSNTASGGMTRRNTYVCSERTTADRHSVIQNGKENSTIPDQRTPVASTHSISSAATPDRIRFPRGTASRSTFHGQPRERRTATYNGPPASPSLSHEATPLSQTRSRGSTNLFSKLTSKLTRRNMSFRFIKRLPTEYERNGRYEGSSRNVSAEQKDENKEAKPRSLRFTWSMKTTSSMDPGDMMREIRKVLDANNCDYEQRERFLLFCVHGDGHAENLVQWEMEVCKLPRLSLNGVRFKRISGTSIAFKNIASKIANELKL", "test": "Inhibition of MARK3 (unknown origin) assessed as remaining enzyme activity at 10 uM by radioactive [33P]-ATP filter binding assay"}, "[9]": {"target": "Serine/threonine-protein kinase WNK1 (Homo sapiens) (UniProt Q9H4A3)", "sequence (Q9H4A3 whole entry, looked up)": "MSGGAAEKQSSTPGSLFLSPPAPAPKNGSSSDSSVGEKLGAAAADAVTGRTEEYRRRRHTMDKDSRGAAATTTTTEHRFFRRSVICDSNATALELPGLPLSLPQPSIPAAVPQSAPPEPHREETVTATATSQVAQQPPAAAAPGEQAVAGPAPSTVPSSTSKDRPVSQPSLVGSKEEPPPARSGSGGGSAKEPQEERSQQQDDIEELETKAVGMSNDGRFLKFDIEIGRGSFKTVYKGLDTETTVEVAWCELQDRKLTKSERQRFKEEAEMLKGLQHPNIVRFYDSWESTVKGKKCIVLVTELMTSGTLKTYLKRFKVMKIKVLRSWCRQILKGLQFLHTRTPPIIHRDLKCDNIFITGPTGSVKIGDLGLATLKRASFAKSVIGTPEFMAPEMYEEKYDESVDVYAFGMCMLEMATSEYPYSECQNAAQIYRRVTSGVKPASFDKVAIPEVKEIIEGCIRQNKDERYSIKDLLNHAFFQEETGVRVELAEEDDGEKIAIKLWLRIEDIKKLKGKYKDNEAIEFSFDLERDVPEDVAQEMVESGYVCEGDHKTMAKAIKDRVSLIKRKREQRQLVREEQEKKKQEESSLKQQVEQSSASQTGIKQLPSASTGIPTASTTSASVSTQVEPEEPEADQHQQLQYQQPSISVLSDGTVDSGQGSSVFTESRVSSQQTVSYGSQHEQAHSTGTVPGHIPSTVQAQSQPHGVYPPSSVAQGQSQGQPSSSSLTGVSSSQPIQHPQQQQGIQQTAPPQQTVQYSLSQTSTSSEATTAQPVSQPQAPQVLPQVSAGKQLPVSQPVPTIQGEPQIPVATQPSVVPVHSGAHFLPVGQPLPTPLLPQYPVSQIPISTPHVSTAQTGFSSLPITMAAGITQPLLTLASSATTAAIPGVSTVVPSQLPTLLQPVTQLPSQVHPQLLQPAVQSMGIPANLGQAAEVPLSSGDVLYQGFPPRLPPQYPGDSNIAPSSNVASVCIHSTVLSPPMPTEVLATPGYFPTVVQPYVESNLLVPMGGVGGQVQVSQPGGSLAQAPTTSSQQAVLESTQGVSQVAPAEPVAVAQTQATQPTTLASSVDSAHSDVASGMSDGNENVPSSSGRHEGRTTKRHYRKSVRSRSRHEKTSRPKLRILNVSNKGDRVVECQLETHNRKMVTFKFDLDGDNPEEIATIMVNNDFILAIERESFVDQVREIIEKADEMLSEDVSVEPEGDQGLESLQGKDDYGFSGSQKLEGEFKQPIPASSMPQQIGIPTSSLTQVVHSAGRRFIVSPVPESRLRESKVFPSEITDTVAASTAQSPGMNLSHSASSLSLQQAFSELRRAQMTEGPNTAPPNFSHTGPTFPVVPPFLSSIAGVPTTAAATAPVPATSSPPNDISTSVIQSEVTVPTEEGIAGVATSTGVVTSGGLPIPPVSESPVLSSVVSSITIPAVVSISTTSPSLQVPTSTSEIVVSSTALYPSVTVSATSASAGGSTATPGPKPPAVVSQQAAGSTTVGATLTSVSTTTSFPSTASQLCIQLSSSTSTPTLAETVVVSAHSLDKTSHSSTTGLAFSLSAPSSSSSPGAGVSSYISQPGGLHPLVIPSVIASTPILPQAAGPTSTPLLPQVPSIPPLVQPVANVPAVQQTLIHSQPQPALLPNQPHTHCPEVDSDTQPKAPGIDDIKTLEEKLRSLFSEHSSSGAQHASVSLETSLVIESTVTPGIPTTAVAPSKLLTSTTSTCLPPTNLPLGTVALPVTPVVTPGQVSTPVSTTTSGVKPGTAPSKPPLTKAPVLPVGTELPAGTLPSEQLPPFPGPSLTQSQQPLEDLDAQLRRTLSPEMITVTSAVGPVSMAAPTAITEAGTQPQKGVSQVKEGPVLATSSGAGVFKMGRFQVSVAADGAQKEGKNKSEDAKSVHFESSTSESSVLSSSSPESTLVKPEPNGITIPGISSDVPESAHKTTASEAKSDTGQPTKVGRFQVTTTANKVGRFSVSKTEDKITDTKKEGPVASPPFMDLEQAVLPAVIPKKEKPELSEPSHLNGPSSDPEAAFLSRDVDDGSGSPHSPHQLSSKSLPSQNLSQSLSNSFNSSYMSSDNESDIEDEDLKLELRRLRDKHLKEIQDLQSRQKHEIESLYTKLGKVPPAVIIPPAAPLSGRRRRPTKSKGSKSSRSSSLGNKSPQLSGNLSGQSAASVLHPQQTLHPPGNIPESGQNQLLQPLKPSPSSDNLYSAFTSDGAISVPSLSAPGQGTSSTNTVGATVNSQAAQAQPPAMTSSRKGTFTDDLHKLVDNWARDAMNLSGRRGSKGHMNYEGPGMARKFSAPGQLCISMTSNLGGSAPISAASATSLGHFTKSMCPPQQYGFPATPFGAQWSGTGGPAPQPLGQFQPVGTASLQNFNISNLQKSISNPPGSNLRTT", "test": "Inhibition of WNK1 (unknown origin) assessed as remaining enzyme activity at 10 uM by radioactive [33P]-ATP filter binding assay"}, "[10]": {"target": "Serine/threonine-protein kinase tousled-like 1 (Homo sapiens) (UniProt Q9UKI8)", "sequence (Q9UKI8 whole entry)": "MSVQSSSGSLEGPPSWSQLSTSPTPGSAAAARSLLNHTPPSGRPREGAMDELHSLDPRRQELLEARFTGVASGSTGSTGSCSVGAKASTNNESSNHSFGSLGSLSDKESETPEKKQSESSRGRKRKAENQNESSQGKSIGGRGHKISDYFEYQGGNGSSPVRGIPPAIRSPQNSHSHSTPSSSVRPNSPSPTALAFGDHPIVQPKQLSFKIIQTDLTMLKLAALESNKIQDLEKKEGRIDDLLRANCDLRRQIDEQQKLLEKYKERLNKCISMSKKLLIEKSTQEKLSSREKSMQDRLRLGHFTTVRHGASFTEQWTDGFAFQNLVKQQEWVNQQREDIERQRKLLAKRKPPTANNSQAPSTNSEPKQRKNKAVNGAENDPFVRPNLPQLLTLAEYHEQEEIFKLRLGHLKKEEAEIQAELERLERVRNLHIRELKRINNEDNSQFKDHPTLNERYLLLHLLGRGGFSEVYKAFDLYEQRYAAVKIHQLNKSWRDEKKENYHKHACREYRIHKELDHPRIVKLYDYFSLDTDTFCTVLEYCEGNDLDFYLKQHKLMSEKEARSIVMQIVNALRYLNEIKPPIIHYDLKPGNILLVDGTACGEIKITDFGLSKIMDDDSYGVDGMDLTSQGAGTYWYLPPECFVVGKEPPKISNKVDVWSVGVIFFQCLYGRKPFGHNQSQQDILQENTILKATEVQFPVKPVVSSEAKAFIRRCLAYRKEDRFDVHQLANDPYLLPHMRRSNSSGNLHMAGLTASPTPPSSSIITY", "test": "Inhibition of TLK1 (unknown origin) assessed as remaining enzyme activity at 10 uM by radioactive [33P]-ATP filter binding assay"}, "[11]": {"target": "Ephrin type-A receptor 4 (Homo sapiens) (UniProt P54764)", "test": "Inhibition of EPHA4 (unknown origin) assessed as remaining enzyme activity at 10 uM by radioactive [33P]-ATP filter binding assay", "how_it_was_run": "as §1"}, "[12]": {"target": "Ephrin type-B receptor 3 (Homo sapiens) (UniProt P54753)", "test": "Inhibition of EPHB3 (unknown origin) assessed as remaining enzyme activity at 10 uM by radioactive [33P]-ATP filter binding assay", "how_it_was_run": "as §1"}, "[13]": {"target": "Homeodomain-interacting protein kinase 1 (Homo sapiens) (UniProt Q86Z02)", "test": "Inhibition of HIPK1 (unknown origin) assessed as remaining enzyme activity at 10 uM by radioactive [33P]-ATP filter binding assay"}, "[14]": {"target": "Mitogen-activated protein kinase 10 (Homo sapiens) (UniProt P53779)", "sequence (P53779 whole entry)": "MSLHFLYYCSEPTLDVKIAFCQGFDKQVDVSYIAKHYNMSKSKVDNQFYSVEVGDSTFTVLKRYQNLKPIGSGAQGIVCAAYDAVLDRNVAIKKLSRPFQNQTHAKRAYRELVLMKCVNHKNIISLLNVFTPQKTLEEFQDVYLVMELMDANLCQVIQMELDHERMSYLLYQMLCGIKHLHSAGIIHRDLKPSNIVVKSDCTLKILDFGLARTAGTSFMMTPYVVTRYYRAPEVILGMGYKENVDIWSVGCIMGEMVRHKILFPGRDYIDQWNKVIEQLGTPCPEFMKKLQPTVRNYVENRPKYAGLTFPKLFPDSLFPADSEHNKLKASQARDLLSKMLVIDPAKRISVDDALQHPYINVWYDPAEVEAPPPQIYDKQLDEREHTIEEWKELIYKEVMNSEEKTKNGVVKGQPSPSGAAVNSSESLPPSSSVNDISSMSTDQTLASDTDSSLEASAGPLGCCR", "test": "Inhibition of JNK3 (unknown origin) assessed as remaining enzyme activity at 10 uM by radioactive [33P]-ATP filter binding assay"}, "[15]": {"target": "TGF-beta receptor type-1 (Homo sapiens) (UniProt P36897)", "test": "Inhibition of TGFBR1 (unknown origin) assessed as remaining enzyme activity at 10 uM by radioactive [33P]-ATP filter binding assay"}, "[16]": {"target": "Serine/threonine-protein kinase pim-1 (Homo sapiens) (UniProt P11309)", "test": "Inhibition of PIM1 (unknown origin) assessed as remaining enzyme activity at 10 uM by radioactive [33P]-ATP filter binding assay"}, "[17]": {"target": "Mitogen-activated protein kinase kinase kinase 1 (Homo sapiens) (UniProt Q13233)", "test": "Inhibition of MEKK1 (unknown origin) assessed as remaining enzyme activity at 10 uM by radioactive [33P]-ATP filter binding assay"}, "[18]": {"test_system": "Huh-7", "test": "Induction of autophagy in human HuH7 cells assessed as increase in LC3-2 formation at cytotoxic IC50 level after 72 hrs by Western blotting method", "format": "functional, cell-based"}, "[19]": {"target": "Glycogen synthase kinase-3 beta (Homo sapiens) (UniProt P49841)", "test": "Inhibition of GSK3beta (unknown origin) assessed as remaining enzyme activity at 10 uM by radioactive [33P]-ATP filter binding assay"}, "[20]": {"target": "Mitogen-activated protein kinase kinase kinase kinase 3 (Homo sapiens) (UniProt Q8IVH8)", "test": "Inhibition of MAP4K3 (unknown origin) assessed as remaining enzyme activity at 10 uM by radioactive [33P]-ATP filter binding assay"}, "[21]": {"target": "Mitogen-activated protein kinase 15 (Homo sapiens) (UniProt Q8TD08)", "test": "Inhibition of ERK8 (unknown origin) assessed as remaining enzyme activity at 10 uM by radioactive [33P]-ATP filter binding assay", "how_it_was_run": "as §1"}, "[22]": {"target": "Tyrosine-protein kinase JAK2 (Homo sapiens) (UniProt O60674)", "test": "Inhibition of JAK2 (unknown origin) assessed as remaining enzyme activity at 10 uM by radioactive [33P]-ATP filter binding assay"}, "[23]": {"target": "Calcium/calmodulin-dependent protein kinase type 1 (Homo sapiens) (UniProt Q14012)", "test": "Inhibition of CAMK1 (unknown origin) assessed as remaining enzyme activity at 10 uM by radioactive [33P]-ATP filter binding assay", "how_it_was_run": "as §1"}, "[24]": {"target": "CDK2/Cyclin A2 (Homo sapiens) (UniProt P24941+P20248)", "test": "Inhibition of CDK2/Cyclin A (unknown origin) assessed as remaining enzyme activity at 10 uM by radioactive [33P]-ATP filter binding assay", "format": "protein-complex assay", "how_it_was_run": "as §1"}, "[25]": {"target": "Serine/threonine-protein kinase pim-3 (Homo sapiens) (UniProt Q86V86)", "test": "Inhibition of PIM3 (unknown origin) assessed as remaining enzyme activity at 10 uM by radioactive [33P]-ATP filter binding assay"}, "[26]": {"target": "Dual specificity mitogen-activated protein kinase kinase 1 (Homo sapiens) (UniProt Q02750)", "sequence (Q02750 whole entry)": "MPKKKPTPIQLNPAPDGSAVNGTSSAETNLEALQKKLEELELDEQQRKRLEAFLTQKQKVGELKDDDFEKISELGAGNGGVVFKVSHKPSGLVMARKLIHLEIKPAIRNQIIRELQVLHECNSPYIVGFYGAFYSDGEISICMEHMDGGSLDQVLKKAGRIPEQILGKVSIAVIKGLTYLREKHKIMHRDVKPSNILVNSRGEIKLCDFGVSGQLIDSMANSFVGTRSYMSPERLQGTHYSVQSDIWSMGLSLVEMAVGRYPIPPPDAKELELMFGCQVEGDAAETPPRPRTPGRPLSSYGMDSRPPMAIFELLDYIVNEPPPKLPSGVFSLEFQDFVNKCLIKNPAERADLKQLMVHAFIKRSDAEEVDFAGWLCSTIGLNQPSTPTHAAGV", "test": "Inhibition of MKK1 (unknown origin) assessed as remaining enzyme activity at 10 uM by radioactive [33P]-ATP filter binding assay"}, "[27]": {"target": "Serine/threonine-protein kinase ULK1 (Homo sapiens) (UniProt O75385)", "test": "Inhibition of ULK1 (unknown origin) assessed as remaining enzyme activity at 10 uM by radioactive [33P]-ATP filter binding assay"}, "[28]": {"target": "Mitogen-activated protein kinase 1 (Homo sapiens) (UniProt P28482)", "test": "Inhibition of ERK2 (unknown origin) assessed as remaining enzyme activity at 10 uM by radioactive [33P]-ATP filter binding assay", "how_it_was_run": "as §1"}, "[29]": {"target": "Tau-tubulin kinase 2 (Homo sapiens) (UniProt Q6IQ55)", "test": "Inhibition of TTBK2 (unknown origin) assessed as remaining enzyme activity at 10 uM by radioactive [33P]-ATP filter binding assay"}}, "note": "Activity calls are given as the source filed them. The calls are words filed in the database; no cut-off is given here."}
{"smiles": "Cc1ccc(-c2cc(C(=O)Nc3ccnc(Cl)c3)nn2-c2ccc3ccccc3n2)cc1", "values": [{"measurement": "Activity", "setting": "[1]", "value": 104, "unit": "%"}, {"measurement": "Activity", "setting": "[2]", "value": 114, "unit": "%"}, {"measurement": "inhibition", "setting": "[3]", "value": "inactive"}, {"measurement": "Activity", "setting": "[4]", "value": 98, "unit": "%"}, {"measurement": "Activity", "setting": "[5]", "value": "Active"}, {"measurement": "Activity", "setting": "[6]", "value": 90, "unit": "%"}, {"measurement": "Activity", "setting": "[7]", "value": 108, "unit": "%"}, {"measurement": "Activity", "setting": "[8]", "value": 103, "unit": "%"}, {"measurement": "Activity", "setting": "[9]", "value": 106, "unit": "%"}, {"measurement": "Activity", "setting": "[10]", "value": 114, "unit": "%"}, {"measurement": "Activity", "setting": "[11]", "value": 125, "unit": "%"}, {"measurement": "Activity", "setting": "[12]", "value": 109, "unit": "%"}, {"measurement": "Activity", "setting": "[13]", "value": 98, "unit": "%"}, {"measurement": "Activity", "setting": "[14]", "value": 95, "unit": "%"}, {"measurement": "Activity", "setting": "[15]", "value": 108, "unit": "%"}, {"measurement": "Activity", "setting": "[16]", "value": 118, "unit": "%"}, {"measurement": "Activity", "setting": "[17]", "value": 113, "unit": "%"}, {"measurement": "Activity", "setting": "[18]", "value": "inactive"}, {"measurement": "Activity", "setting": "[19]", "value": 103, "unit": "%"}, {"measurement": "Activity", "setting": "[20]", "value": 90, "unit": "%"}, {"measurement": "Activity", "setting": "[21]", "value": 106, "unit": "%"}, {"measurement": "Activity", "setting": "[22]", "value": 99, "unit": "%"}, {"measurement": "Activity", "setting": "[23]", "value": 113, "unit": "%"}, {"measurement": "Activity", "setting": "[24]", "value": 102, "unit": "%"}, {"measurement": "Activity", "setting": "[25]", "value": 113, "unit": "%"}, {"measurement": "Activity", "setting": "[26]", "value": 95, "unit": "%"}, {"measurement": "Activity", "setting": "[27]", "value": 136, "unit": "%"}, {"measurement": "Activity", "setting": "[28]", "value": 115, "unit": "%"}, {"measurement": "Activity", "setting": "[29]", "value": 101, "unit": "%"}]}
